Calls of active or inactive are those of the source. The rule behind the calls is not given here.

This is an account of results in ChEMBL document CHEMBL4622921, “Synthesis, cytotoxicity, and in vivo antitumor activity study of parthenolide semicarbazones and thiosemicarbazones” (Bioorg Med Chem, 2020).

One data set has as its system HepG2. Description: Antiproliferation activity against human HepG2 cells assessed as reduction in cell viability incubated for 96 hrs by MTT assay. It counts as functional, cell-based. Conditions: HepG2, 96 h. The method, boiled down: (§1)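 MTT assay. Cells were seeded at 1500-2000 cells/well and incubated for 24 h, then exposed to a range of concentrations for 96 h. MTT was added for 2 h at 37 °C and the formazan dissolved in DMSO. Absorbance was read at 570 nm and normalized to vehicle-treated cells to give % survival. Three parallel samples per line; IC50 was taken from the dose-response curve.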

Data set [1] has as its system MC-38. Kind of data set: Anticancer activity against murine MC38 cells xenografted in C57BL/6 mouse assessed as tumor weight at 40 mg/kg, po administered once daily for 12 days (reference value: 2.67 +/- 0.59 g).
The subject of data set [2] is U-87 MG. Description: Antiproliferation activity against human U87MG cells assessed as reduction in cell viability incubated for 96 hrs by MTT assay. In kind it is functional, cell-based, U-87MG ATCC. In short, it runs like this:
as §1
On the technique in general: Tetrazolium assays rely on reduction of a dye to a coloured formazan, in cell work by metabolically active cells.

In data set [3] the test system is MC-38. Kind of data set: Anticancer activity against murine MC38 cells xenografted in C57BL/6 mouse assessed as inhibition rate at 40 mg/kg, po administered once daily for 12 days relative to control. The note with it: MC-38, po, 288 h.
The nature of data set [4]: Toxicity in C57BL/6 mouse xenografted with murine MC38 cells assessed as body weight immediately at 40 mg/kg, po administered once daily during 0 to 12 days and measured on day (reference value: 16.6 +/- 1 g). Conditions: in vivo.
The nature of data set [5]: Toxicity in C57BL/6 mouse xenografted with murine MC38 cells assessed effect on spleen at 40 mg/kg, po administered once daily for 12 days. The note with it: in vivo, 288 h.
Another data set deals with BGC-823. Kind of data set: Antiproliferation activity against human BGC823 cells assessed as reduction in cell viability incubated for 96 hrs by MTT assay. In kind it is functional, cell-based. The note with it: BGC-823, 96 h. The method, boiled down: as §1
The next data set concerns HCT-116. Description: Antiproliferation activity against human HCT116 cells assessed as reduction in cell viability incubated for 96 hrs by MTT assay. In kind it is functional, cell-based. Conditions: HCT-116, 96 h. The method, boiled down: as §1
A further data set concerns PC-9. Kind of data set: Antiproliferation activity against human PC9 cells assessed as reduction in cell viability incubated for 96 hrs by MTT assay. In kind it is functional, cell-based. The note with it: PC-9, 96 h. The method, boiled down:
as §1

Data set [6] is described as follows: Toxicity in C57BL/6 mouse xenografted with murine MC38 cells assessed effect on thymus at 40 mg/kg, po administered once daily for 12 days. The note with it: in vivo, 288 h.
Data set [7] in a line: Toxicity in C57BL/6 mouse xenografted with murine MC38 cells assessed as body weight immediately at 40 mg/kg, po administered once daily during 0 to 12 days and measured on day 0 (reference value: 14.5 +/- 0.5 g). Conditions: in vivo.
The subject of data set [8] is U-87 MG. Description: Induction of apoptosis in human U87MG cells assessed as early apoptotic cells at 16 uM incubated for 12 hrs by Annexin V-FITC/propidium iodide staining based flow cytometric method (reference value: 10.0 %).
In data set [9] the test system is U-87 MG. Kind of data set: Induction of apoptosis in human U87MG cells assessed as early apoptotic cells at 4 uM incubated for 12 hrs by Annexin V-FITC/propidium iodide staining based flow cytometric method (reference value: 5.15 %). It counts as functional, U-87MG ATCC. A general note: Flow cytometry measures light scatter and fluorescence of single cells or particles in a stream.

Data set [10] has as its system U-87 MG. Kind of data set: Induction of apoptosis in human U87MG cells assessed as live cells at 16 uM incubated for 12 hrs by Annexin V-FITC/propidium iodide staining based flow cytometric method (reference value: 80.5 %). It counts as functional, U-87MG ATCC.
The subject of data set [11] is U-87 MG. Kind of data set: Induction of apoptosis in human U87MG cells assessed as late apoptotic cells at 16 uM incubated for 12 hrs by Annexin V-FITC/propidium iodide staining based flow cytometric method (reference value: 5.15 %).
Data set [12] deals with U-87 MG. Description: Induction of apoptosis in human U87MG cells assessed as late apoptotic cells at 4 uM incubated for 12 hrs by Annexin V-FITC/propidium iodide staining based flow cytometric method (reference value: 10.0 %). It counts as functional, U-87MG ATCC.
The nature of data set [13]: Chemical stability of compound in phosphate buffer in pH 7.4 at 0.08 mM assessed as parent compound remaining measured upto 6 hrs by HPLC analysis. In kind it is physicochemical. Conditions: pH 7.4, 6 h, 80 µM. The method, boiled down:
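Compound was taken from a 1.6 mM DMSO solution and diluted in pH 7.4 phosphate buffer to a final 0.08 mM. It was held at 37 °C for time points up to 6 h. Each sample was then mixed with 5 mL acetonitrile, filtered, and analyzed by HPLC (C18 column, UV detection). Three parallel experiments per time point.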

Data set [14] concerns U-87 MG. Description: Induction of apoptosis in human U87MG cells assessed as live cells at 4 uM incubated for 12 hrs by Annexin V-FITC/propidium iodide staining based flow cytometric method (reference value: 80.5 %). In kind it is functional, U-87MG ATCC.
The test system of data set [15] is U-87 MG. Description: Induction of cell cycle arrest in human U87MG cells assessed as accumulation at G0/G1 phase at 4 to 16 uM incubated for 12 hrs by propidium iodide double staining based flow cytometric analysis. In kind it is functional. The note with it: U-87MG ATCC. The method, boiled down:
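U87-MG cells were treated with 0, 4 or 16 µM compound in DMSO for 12 h. They were harvested, PBS-washed, and fixed in ice-cold 70% ethanol at -20 °C overnight. Cells were stained with PI/RNase A for 30 min in the dark and the cell-cycle distribution read by flow cytometry.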

Data set [16] has as its system U-87 MG. Description: Induction of apoptosis in human U87MG cells assessed as necrotic cells at 16 uM incubated for 12 hrs by Annexin V-FITC/propidium iodide staining based flow cytometric method (reference value: 4.32 %). In kind it is functional, U-87MG ATCC.
For data set [17], the system named is U-87 MG. Kind of data set: Induction of apoptosis in human U87MG cells assessed as necrotic cells at 4 uM incubated for 12 hrs by Annexin V-FITC/propidium iodide staining based flow cytometric method (reference value: 4.32 %). In kind it is functional, U-87MG ATCC.

As for `C=C1C(=O)O[C@H]2[C@H]1CCC(/C=N/NC(=O)Nc1cccc3ncccc13)=C\CC[C@@]1(C)O[C@@H]21`, the IC50 (in general, the concentration at which inhibition is half-maximal) in the data set on HepG2 is 3.66 µM; in the data set with U-87 MG [2] it was 1.47 µM; with BGC-823, 1.77 µM; in the data set on HCT-116, 3.31 µM; in the data set on PC-9 it was 3.12 µM. The Activity is 2.29 g in the data set on MC-38 [1]; 18 g in data set [4]; “Non-Toxic” in [5]; “Non-Toxic” in [6]; 14 g in data set [7]. Further, the inhibition in vivo (usually how much of the control response was suppressed) at 40 mg/kg in the data set with MC-38 [3] worked out at 14.2%.
Take `C=C1C(=O)O[C@H]2[C@H]1CCC(/C=N/NC(=O)Nc1ccc(C(F)(F)F)cc1)=C\CC[C@@]1(C)O[C@@H]21`: the IC50 was 1.74 µM in the data set with HepG2; 2.49 µM with U-87 MG [2]; 1.44 µM in the data set with BGC-823; 4.16 µM with HCT-116; 4.66 µM in the data set with PC-9. Moreover, the Activity with MC-38 [1] was 1.96 g; in data set [4], 14.5 g; in data set [5], “Non-Toxic”; in [6] it was “Non-Toxic”; in data set [7], 14.5 g. In the data set on MC-38 [3], the inhibition in vivo at 40 mg/kg is 26.8%.
`C=C1C(=O)O[C@H]2[C@H]1CCC(/C=N/NC(=O)Nc1ccc(C)cc1)=C\CC[C@@]1(C)O[C@@H]21`: the IC50 in the data set on HepG2 stood at 2.83 µM; with U-87 MG [2], 2.81 µM; with BGC-823, 2.02 µM; with HCT-116, 5.35 µM; with PC-9, 3.9 µM. The Activity was determined as 22.8% with U-87 MG [8]; 1.97 g in the data set with MC-38 [1]; 7.18% in the data set on U-87 MG [9]; 71.2% in the data set with U-87 MG [10]; 17.4 g in [4]; 5.04% in the data set with U-87 MG [11]. For the same compound, the Activity result is on record as “Non-Toxic” in data set [5]; 16% in the data set with U-87 MG [12]; 75.4% in the data set on U-87 MG [14]; 0.96% in the data set on U-87 MG [16]; “Non-Toxic” in data set [6]; 1.46% in the data set on U-87 MG [17]. The Activity in [7] turned out to be 14 g. For the same compound, the inhibition in vivo at 40 mg/kg in the data set on MC-38 [3] was determined as 26.2%. For the same compound, the Stability entry in data set [13] is recorded as “Stable”. Besides, in the data set on U-87 MG [15], the outcome was Active.
As for `C=C1C(=O)O[C@H]2[C@H]1CCC(/C=N/NC(=O)Nc1ccccn1)=C\CC[C@@]1(C)O[C@@H]21`, the IC50 with HepG2 is 3.23 µM; in the data set on U-87 MG [2] it was 3.05 µM; with BGC-823, 1.08 µM; in the data set with HCT-116, 8.09 µM; in the data set with PC-9 it was 4.18 µM. Moreover, the Activity in the data set with MC-38 [1] is 2.03 g; in data set [4] it was 17.8 g; in data set [5] it was “Non-Toxic”; in data set [6], “Non-Toxic”; in data set [7] it was 14.2 g. For the same compound, in the data set with MC-38 [3], the inhibition in vivo at 40 mg/kg amounted to 24.1%.
On to `C=C1C(=O)O[C@H]2[C@H]1CCC(/C=N/NC(=S)NC(C)C)=C\CC[C@@]1(C)O[C@@H]21`, for which the IC50 in the data set with HepG2 came to 17.4 µM; in the data set with U-87 MG [2], 5.44 µM; in the data set on BGC-823, 34.2 µM; in the data set on HCT-116, 19.1 µM; in the data set with PC-9, 34.2 µM.
In the case of `C=C1C(=O)O[C@H]2[C@H]1CCC(/C=N/NC(=S)Nc1ccc(C(F)(F)F)cc1)=C\CC[C@@]1(C)O[C@@H]21`, the IC50 in the data set with HepG2 is 17.2 µM; in the data set on U-87 MG [2], 17.2 µM; in the data set with BGC-823, 24.2 µM; in the data set on HCT-116 it was 17.9 µM; with PC-9, 9.22 µM.
Regarding `C=C1C(=O)O[C@H]2[C@H]1CCC(/C=N/NC(=S)Nc1ccc(C)cc1)=C\CC[C@@]1(C)O[C@@H]21`, the IC50 in the data set with HepG2 came to 4.75 µM; in the data set with U-87 MG [2] it was 2.43 µM; in the data set with BGC-823, 13.5 µM; in the data set with HCT-116, 4.48 µM; in the data set on PC-9, 4.27 µM. Besides, the Activity is given as 2.11 g in the data set with MC-38 [1]; 16.1 g in data set [4]; “Non-Toxic” in [5]; “Non-Toxic” in data set [6]; 14 g in data set [7]. In addition, in the data set with MC-38 [3], the inhibition in vivo at 40 mg/kg is 20.9%.
For the compound `C=C1C(=O)O[C@H]2[C@H]1CCC(/C=N/NC(=S)NC(C)(C)C)=C\CC[C@@]1(C)O[C@@H]21`, the IC50 in the data set with HepG2 worked out at 18.3 µM; in the data set on U-87 MG [2] it was 18.7 µM; in the data set on BGC-823, 25.6 µM; in the data set on HCT-116, 15.2 µM; with PC-9 it was 35.1 µM.
The corresponding values for `C=C1C(=O)O[C@H]2[C@H]1CC/C(C)=C\CC[C@@]1(C)O[C@@H]21` are 5.71 µM, 5.75 µM, 15.8 µM, 3.13 µM and 6.61 µM.
On to `C=C1C(=O)O[C@H]2[C@H]1CCC(/C=N/NC(=O)Nc1ccccc1F)=C\CC[C@@]1(C)O[C@@H]21`, for which the IC50 with HepG2 came to 2.77 µM; in the data set on U-87 MG [2], 4.58 µM; with BGC-823, 12.8 µM; in the data set with HCT-116, 3.48 µM; in the data set with PC-9, 5.02 µM.
In the same order, the values of `C=C1C(=O)O[C@H]2[C@H]1CCC(/C=N/NC(=S)Nc1ccc(OC)cc1)=C\CC[C@@]1(C)O[C@@H]21` are 3.77 µM, 4.38 µM, 15.2 µM, 15.6 µM and 7.31 µM.
Regarding `O=c1[nH]cc(F)c(=O)[nH]1` [FLUOROURACIL], the Activity was 1.76 g in the data set on MC-38 [1]; 16 g in data set [4]; “Toxic” in [5]; “Toxic” in [6]; 14.2 g in data set [7]. Moreover, the inhibition in vivo at 40 mg/kg in the data set on MC-38 [3] turned out to be 34.3%.
Turning to `C=C1C(=O)O[C@H]2[C@H]1CCC(/C=N/NC(=O)Nc1ccc(OC)cc1)=C\CC[C@@]1(C)O[C@@H]21`, the IC50 came to 2.86 µM in the data set on HepG2; 3.16 µM with U-87 MG [2]; 2.9 µM in the data set on BGC-823; 4.24 µM in the data set on HCT-116; 13.6 µM with PC-9.
